Laboratory results as given in ChEMBL document CHEMBL3124924, “Bifunctional ethyl 2-amino-4-methylthiazole-5-carboxylate derivatives: synthesis and in vitro biological evaluation as antimicrobial and anticancer agents” (2014).

Key:
Type in all cases: functional
U-251 = assay: Cytotoxicity against human U251 cells assessed as growth inhibition at 10 uM after 48 hrs by SRB assay; details: U-251, 48 h, read-out: GI
Summary of the method: (§1)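 NCI-60 one-dose primary screen run by the NCI Drug Evaluation Branch across the full 60-line panel. Single high-dose treatment with 48 h continuous drug exposure. Cell growth estimated by sulforhodamine B protein staining. Results given as percent growth of treated cells and expressed as percentage growth inhibition.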

SNB-75 = assay: Cytotoxicity against human SNB75 cells assessed as growth inhibition at 10 uM after 48 hrs by SRB assay; details: SNB-75, 48 h, read-out: GI; summary of the method: as §1
SF-268 = assay: Cytotoxicity against human SF268 cells assessed as growth inhibition at 10 uM after 48 hrs by SRB assay; details: SF-268, 48 h, read-out: GI; summary of the method: as §1
PC-3 = assay: Cytotoxicity against human PC3 cells assessed as growth inhibition at 10 uM after 48 hrs by SRB assay; details: PC-3, 48 h, read-out: GI; summary of the method: as §1
UACC-62 = assay: Cytotoxicity against human UACC62 cells assessed as growth inhibition at 10 uM after 48 hrs by SRB assay; details: UACC-62, 48 h, read-out: GI; summary of the method: as §1
SK-MEL-5 = assay: Cytotoxicity against human SK-MEL-5 cells assessed as growth inhibition at 10 uM after 48 hrs by SRB assay; details: SK-MEL-5, 48 h, read-out: GI; summary of the method: as §1
SK-MEL-2 = assay: Cytotoxicity against human SK-MEL-2 cells assessed as growth inhibition at 10 uM after 48 hrs by SRB assay; details: SK-MEL-2, 48 h, read-out: GI; summary of the method: as §1
LOX IMVI = assay: Cytotoxicity against human LOXIMVI cells assessed as growth inhibition at 10 uM after 48 hrs by SRB assay; details: read-out: GI; summary of the method: as §1
[1] = Cytotoxicity against human UO31 cells assessed as growth inhibition at 10 uM after 48 hrs by SRB assay; details: UO-31, 48 h, read-out: GI; summary of the method: as §1
SN12C = assay: Cytotoxicity against human SN12C cells assessed as growth inhibition at 10 uM after 48 hrs by SRB assay; details: read-out: GI; summary of the method: as §1
A498 = assay: Cytotoxicity against human A498 cells assessed as growth inhibition at 10 uM after 48 hrs by SRB assay; details: A498, 48 h, read-out: GI; summary of the method: as §1
SR = assay: Cytotoxicity against human SR cells assessed as growth inhibition at 10 uM after 48 hrs by SRB assay; details: read-out: GI; summary of the method: as §1
RPMI-8226 = assay: Cytotoxicity against human RPMI8226 cells assessed as growth inhibition at 10 uM after 48 hrs by SRB assay; details: RPMI-8226, 48 h, read-out: GI; summary of the method: as §1
MOLT-4 = assay: Cytotoxicity against human MOLT4 cells assessed as growth inhibition at 10 uM after 48 hrs by SRB assay; details: MOLT-4, 48 h, read-out: GI; summary of the method: as §1
K562 = assay: Cytotoxicity against human K562 cells assessed as growth inhibition at 10 uM after 48 hrs by SRB assay; details: K562, 48 h, read-out: GI; summary of the method: as §1
CCRF-CEM = assay: Cytotoxicity against human CCRF-CEM cells assessed as growth inhibition at 10 uM after 48 hrs by SRB assay; details: read-out: GI; summary of the method: as §1
IGROV-1 = assay: Cytotoxicity against human IGROV1 cells assessed as growth inhibition at 10 uM after 48 hrs by SRB assay; details: IGROV-1, 48 h, read-out: GI; summary of the method: as §1
T47D = assay: Cytotoxicity against human T47D cells assessed as growth inhibition at 10 uM after 48 hrs by SRB assay; details: read-out: GI; summary of the method: as §1
MDA-MB-468 = assay: Cytotoxicity against human MDA-MB-468 cells assessed as growth inhibition at 10 uM after 48 hrs by SRB assay; details: MDA-MB-468, 48 h, read-out: GI; summary of the method: as §1
[2] = Cytotoxicity against human NCI-ADR-RES cells assessed as growth inhibition at 10 uM after 48 hrs by SRB assay; details: read-out: GI; summary of the method: as §1
MCF7 = assay: Cytotoxicity against human MCF7 cells assessed as growth inhibition at 10 uM after 48 hrs by SRB assay; details: MCF7, 48 h, read-out: GI; summary of the method: as §1
[3] = Cytotoxicity against human Hs578T cells assessed as growth inhibition at 10 uM after 48 hrs by SRB assay; details: Hs-578T, read-out: GI; summary of the method: as §1
SW-620 = assay: Cytotoxicity against human SW620 cells assessed as growth inhibition at 10 uM after 48 hrs by SRB assay; details: SW-620, 48 h, read-out: GI; summary of the method: as §1
HT-29 = assay: Cytotoxicity against human HT-29 cells assessed as growth inhibition at 10 uM after 48 hrs by SRB assay; details: HT-29, 48 h, read-out: GI; summary of the method: as §1
HCT-15 = assay: Cytotoxicity against human HCT15 cells assessed as growth inhibition at 10 uM after 48 hrs by SRB assay; details: HCT-15, 48 h, read-out: GI; summary of the method: as §1
HCT-116 = assay: Cytotoxicity against human HCT116 cells assessed as growth inhibition at 10 uM after 48 hrs by SRB assay; details: HCT-116, 48 h, read-out: GI; summary of the method: as §1
HCC 2998 = assay: Cytotoxicity against human HCC2998 cells assessed as growth inhibition at 10 uM after 48 hrs by SRB assay; details: HCC 2998, 48 h, read-out: GI; summary of the method: as §1
NCI-H522 = assay: Cytotoxicity against human NCI-H522 cells assessed as growth inhibition at 10 uM after 48 hrs by SRB assay; details: NCI-H522, 48 h, read-out: GI; summary of the method: as §1
NCI-H322M = assay: Cytotoxicity against human NCI-H322M cells assessed as growth inhibition at 10 uM after 48 hrs by SRB assay; details: read-out: GI; summary of the method: as §1
NCI-H226 = assay: Cytotoxicity against human NCI-H226 cells assessed as growth inhibition at 10 uM after 48 hrs by SRB assay; details: NCI-H226, 48 h, read-out: GI; summary of the method: as §1
HOP-92 = assay: Cytotoxicity against human HOP92 cells assessed as growth inhibition at 10 uM after 48 hrs by SRB assay; details: HOP-92, 48 h, read-out: GI; summary of the method: as §1

Cc1nc(N)sc1C(=O)NCCO
inhibition of growth at 10 µM (U-251): < 10% | inhibition of growth at 10 µM (SNB-75): < 10% | inhibition of growth at 10 µM (SF-268): 2.48% | inhibition of growth at 10 µM (PC-3): < 10% | inhibition of growth at 10 µM (UACC-62): 7.33% | inhibition of growth at 10 µM (SK-MEL-5): < 10% | inhibition of growth at 10 µM (SK-MEL-2): 87.4% | inhibition of growth at 10 µM (LOX IMVI): < 10% | inhibition of growth at 10 µM [1]: 20% | inhibition of growth at 10 µM (SN12C): < 10% | inhibition of growth at 10 µM (A498): < 10% | inhibition of growth at 10 µM (SR): < 10% | inhibition of growth at 10 µM (RPMI-8226): < 10% | inhibition of growth at 10 µM (MOLT-4): < 10% | inhibition of growth at 10 µM (K562): < 10% | inhibition of growth at 10 µM (CCRF-CEM): 40% | inhibition of growth at 10 µM (IGROV-1): < 10% | inhibition of growth at 10 µM (T47D): < 10% | inhibition of growth at 10 µM (MDA-MB-468): 3.17% | inhibition of growth at 10 µM [2]: < 10% | inhibition of growth at 10 µM (MCF7): 2.13% | inhibition of growth at 10 µM [3]: < 10% | inhibition of growth at 10 µM (SW-620): < 10% | inhibition of growth at 10 µM (HT-29): < 10% | inhibition of growth at 10 µM (HCT-15): < 10% | inhibition of growth at 10 µM (HCT-116): 2.49% | inhibition of growth at 10 µM (HCC 2998): < 10% | inhibition of growth at 10 µM (NCI-H522): 65.4% | inhibition of growth at 10 µM (NCI-H322M): < 10% | inhibition of growth at 10 µM (NCI-H226): 3.91% | inhibition of growth at 10 µM (HOP-92): 82.1%
